Assay outcomes as filed in PubChem.
Rtt109 HAT inh = blocks Candida albicans Rtt109/Vps75 acetyltransferase activity | Q5AAJ8 | purified Rtt109/Vps75, ThioGlo CoA-SH fluorescence, 4 h | inhibition, % at 34.9 µM | 330,000 tested, 0.16% active | AID 540336;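 active means inhibition of at least 50% in every replicate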
Target sequence (Q5AAJ8 whole entry, looked up): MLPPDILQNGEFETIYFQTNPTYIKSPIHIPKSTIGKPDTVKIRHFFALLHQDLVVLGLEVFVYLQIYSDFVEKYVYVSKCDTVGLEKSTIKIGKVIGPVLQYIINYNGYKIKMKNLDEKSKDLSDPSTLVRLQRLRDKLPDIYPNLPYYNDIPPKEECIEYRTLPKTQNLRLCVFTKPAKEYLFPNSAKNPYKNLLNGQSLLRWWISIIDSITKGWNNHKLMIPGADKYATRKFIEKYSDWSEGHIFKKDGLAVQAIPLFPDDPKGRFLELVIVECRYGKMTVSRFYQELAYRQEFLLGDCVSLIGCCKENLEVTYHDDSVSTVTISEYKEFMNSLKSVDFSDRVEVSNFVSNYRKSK
PfHsp90 yeast 2 = reduces growth (ATP signal) of yeast expressing P. falciparum Hsp90; 310,000 tested, 0.32% active; S. cerevisiae expressing PfHsp90, BacTiter-Glo ATP, 48 h; yeast lacking PDR1 and PDR3 efflux regulators; inhibition, % at 9.4 µM;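 active means every replicate shows inhibition above about 80%, whatever the replicate mean, limit read from the data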;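 further: 0% = DMSO neutral controls and 100% = 20 µM radicicol positive controls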
Glyco luc inh = N-linked glycosylation inhibition. D54 ERlucT glycosylation luciferase reporter, 24 h; percent of 100 nM tunicamycin response. reporter increase, % at 12.5 µM. 360,000 tested, 0.23% active;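 active means mean luciferase reporter signal, scaled so untreated is 0 and the glycosylation-blocking control 100, at or above a set limit in every replicate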;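 further: luciferase carries N-glycosylation sites so blocking glycosylation raises the light; 0% = median of neutral control wells and 100% = median of 100 nM tunicamycin wells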
Arrestin-AP2 inh = human beta-arrestin and AP2 interaction inhibition; FITC-arrestin peptide / GST-AP2 beads, flow cytometry; AP2 beta2 appendage carries R879A mutation; inhibition, % at 10 µM; 340,000 tested, 0.31% active; AID 504490;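 active means inhibition above a set limit, near 3 SD of compounds lacking own fluorescence, cut at about 54% in these data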;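 further: plate controls were DMSO wells for no effect and 5 µM unlabelled arrestin peptide for full effect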
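Assay system: GST-AP2 R879A bound to glutathione beads, E. coli-expressed; Medium: PBS with 0.05% Tween 20 and 0.1% BSA; Also added: fluorescein-tagged arrestin peptide at 50 nM final; Timing: 12 min plus 1 h, RT; Measured by: flow cytometry, FL1 (488/535 nm); Evaluation: percent drop in bead-associated FITC signal.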
PAX8 reporter = inhibitors of PAX8 transcriptional activity in RMG-I cells. 360,000 tested, 1.2% active. RMG-I TPO-luciferase reporter, SteadyGlo, 24 h. inhibition, % at 12.6 µM;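 active means mean replicate inhibition at least 60% with every replicate also reaching 60%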;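 further: luciferase light reporting Pax8 driven TPO promoter activity; plate controls were median of neutral control wells for no effect and mitoxantrone controls for full effect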
Env fusion inh = HIV envelope-mediated fusion inhibition | 360,000 tested, 1.1% active | inhibition, % at 12.3 µM | HeLa-JRFL Env/CEM21 cell fusion, luciferase;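 active means mean replicate inhibition score of at least 50 and every replicate individually at or above 50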;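 further: 0% = plate neutral controls and 100% = maraviroc near 300 nM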
Numbers without * were called inactive; i = inactive; · = no result shown; [ ] = another dose, or the depositor's remark. Shown are actives, neighbours in structure and some others; about 2.3% of the full set was active somewhere.

SMILES	Rtt109 HAT inh	PfHsp90 yeast 2	Glyco luc inh	Arrestin-AP2 inh	PAX8 reporter	Env fusion inh
CCCCCCCCCCC[N+](C)(C)CC/C=C1/c2ccccc2Sc2ccc(Cl)cc21	-5	107*	6	-15	·	·
CCCCCCCCCC[N+](C)(C)CC/C=C1/c2ccccc2Sc2ccc(Cl)cc21	4	106*	9	3	·	·
CN(c1ccccc1)c1ccc(/C=C/[N+](=O)[O-])cc1	-6	106*	-20	18	-4	-214
CCCCN(CC)c1nc(-c2ccncc2)nc2ccccc12	32	-65	0	24	·	64*
C[C@@]12C(=O)N(Cc3ccco3)CC(=O)N1[C@H]1c3ccccc3OC[C@@H]1[C@@H]2c1ccccc1	-2	22	0	3	2	84*
COc1ccc(NC(=O)N[C@@H]2CC[C@H](CC(=O)NCc3ccccn3)O[C@@H]2CO)cc1	·	·	·	·	-5	20[16.7 µM]
COc1ccc(/C=c2/sc3n(c2=O)C(c2ccccc2OC)C2=C(N=3)c3ccccc3CC2)cc1O (stereo not drawn)	5	-3	-10	5	93*	-81
CO[C@H]1CN(C)C(=O)c2cc(NC(=O)c3cc(C)on3)ccc2OC[C@@H](C)N(C)C[C@@H]1C	·	·	·	·	-7	5[16.7 µM]
C=C(C(=O)c1ccccc1)C(CC(=O)c1ccccc1)c1ccccc1 (stereo not drawn)	-7	-4	-10	-3	102*	·
C[C@@H]1CN([C@H](C)CO)C(=O)Cc2cc(NC(=O)Nc3ccccc3)ccc2O[C@@H]1CN(C)C(=O)Nc1ccccc1	·	·	·	·	1	20[16.7 µM]
COc1ccccc1-c1ccc2n(c1=O)C[C@@H]1[C@@H](CO)[C@H](C(=O)NCC3CC3)N(S(C)(=O)=O)[C@H]21	·	·	·	·	-2	7[16.7 µM]
O=C(Nc1cccc(F)c1)N1C[C@@H]2[C@H](c3ccccc31)[C@H](CO)N2C(=O)C1CCOCC1	·	·	·	·	-18	·
CCC(=O)N1CC(=O)N2[C@H](CO)[C@H](c3ccc(C#CC4CCCC4)cc3)[C@@H]2C1	·	·	·	·	-5	·
Cc1cc(C)nc(NC(=NCCc2c[nH]c3ccccc23)NC(=O)Nc2ccccc2)n1	-5	9	14	1	25	-7
C[C@@H]1CCCCO[C@H](CN(C)Cc2ccc(C(F)(F)F)cc2)[C@H](C)CN([C@@H](C)CO)C(=O)c2cc(NC(=O)Nc3ccccc3)ccc2O1	·	·	·	·	75*	40[16.7 µM]
O=C(C[C@H]1C=C[C@@H](NC(=O)c2cccnc2)[C@H](CO)O1)NCc1ccncn1	·	·	·	·	-2	·
COc1ccc(-c2cc(C)no2)cc1S(=O)(=O)Nc1ccccc1	-1	-4	45*	9	-18	-28
C[C@H](CO)N1C[C@H](C)[C@H](CN(C)S(=O)(=O)c2ccc(Cl)cc2)Oc2c(NC(=O)Nc3ccc(F)cc3)cccc2C1=O	·	·	·	·	91*	·
COC(=O)c1ccc(CN2CC(=O)N3[C@H](CO)[C@@H](c4ccc(Br)cc4)[C@@H]3C2)cc1	·	·	·	·	-11	·
CCOC(=O)Nc1ccc2c(c1)N(C(=O)CCN1CCOCC1)c1ccccc1S2	8	0	0	5	-7	-7
CCN(C[C@H]1N[C@@](CC)(C(=O)OC)[C@H]2C(=O)N(C)C(=O)[C@@H]12)C(=O)Nc1ccc(Cl)cc1	-13	-3	1	-5	-48	-100
O=C(c1ccc(C(F)(F)F)cc1)N1CCC(=O)N(C(COCc2ccc(Cl)cc2)Cc2ccccc2)CC1 (stereo not drawn)	-3	-6	-1	6	-7	28
C=CCn1c(SCC(=O)Nc2sccc2C(N)=O)nc2sc(C)c(C)c2c1=O	15	4	0	5	·	58*
Cc1ccc(S(=O)(=O)N2C[C@H]3[C@H]4C(=O)N(C5CCCCC5)C(=O)[C@H]4CC(=O)[C@H]3[C@@H]2c2ccccc2Cl)cc1	·	·	-3	·	26	59*
Cc1c(Nc2cc(Cl)c3nonc3c2[N+](=O)[O-])c(=O)n(-c2ccccc2)n1C	16	2	-1	32	107*	i
